The target of assay [1] is T1, recombinant mouse α-Klotho (mKlotho) (Mus musculus, UniProt O35082).
T1 sequence (O35082 35-960): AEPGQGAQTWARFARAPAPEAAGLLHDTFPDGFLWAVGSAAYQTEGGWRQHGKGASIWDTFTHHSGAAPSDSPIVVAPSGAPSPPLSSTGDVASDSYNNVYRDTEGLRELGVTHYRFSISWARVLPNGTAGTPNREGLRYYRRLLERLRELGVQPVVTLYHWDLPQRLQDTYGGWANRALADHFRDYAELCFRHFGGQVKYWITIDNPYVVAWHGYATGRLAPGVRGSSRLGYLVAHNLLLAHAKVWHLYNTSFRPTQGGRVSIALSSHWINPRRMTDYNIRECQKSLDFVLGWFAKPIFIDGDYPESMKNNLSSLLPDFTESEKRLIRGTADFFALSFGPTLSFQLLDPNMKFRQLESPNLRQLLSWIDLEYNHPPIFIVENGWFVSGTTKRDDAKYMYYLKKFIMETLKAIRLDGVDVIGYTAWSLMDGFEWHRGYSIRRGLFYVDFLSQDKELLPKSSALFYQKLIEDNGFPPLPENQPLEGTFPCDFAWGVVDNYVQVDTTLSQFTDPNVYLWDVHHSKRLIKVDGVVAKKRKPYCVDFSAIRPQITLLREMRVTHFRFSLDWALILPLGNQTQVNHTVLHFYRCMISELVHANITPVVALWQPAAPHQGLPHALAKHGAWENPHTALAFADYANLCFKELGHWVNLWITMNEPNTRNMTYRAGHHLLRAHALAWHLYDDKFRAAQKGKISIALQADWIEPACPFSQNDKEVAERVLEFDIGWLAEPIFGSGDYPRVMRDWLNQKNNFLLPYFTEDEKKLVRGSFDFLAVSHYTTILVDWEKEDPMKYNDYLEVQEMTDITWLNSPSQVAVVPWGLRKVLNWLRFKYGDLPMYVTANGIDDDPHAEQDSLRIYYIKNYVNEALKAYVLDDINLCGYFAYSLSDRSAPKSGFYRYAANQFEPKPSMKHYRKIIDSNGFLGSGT
Briefly: Competition binding assay with BLI against immobilized Pep-10-Biotin, mKlotho.

The subject of assay [2] is endogenous hKlotho in HK-2 cell lysate. The assay can be described thus: Pull-down assay from HK-2 cell lysate. In kind it is binding, human. To be noted: for selectivity of pull-down by silver stain, HK-2 cell lysate: silver stain of eluents. Put shortly: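 HK-2 cells (Keratinocyte SFM with bovine pituitary extract and EGF; 37 °C, 5% CO2) were scraped and lysed in RIPA with protease inhibitors; 20% kept as input. 200 μg lysate: unlabelled competitor preincubated 15 min, then biotinylated probe 30 min RT. Streptavidin magnetic beads 20 min, PBS washes, 8 M urea elution 30 min. SDS-PAGE, then silver stain or KM2076 western (1:1000, 4 °C overnight; HRP anti-rat; chemiluminescence). Bands quantified by densitometry.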

For assay [3], the target named is recombinant human α-Klotho (human) (UniProt Q9UEF7). The assay can be described thus: BLI. (Biolayer interferometry detects binding as a change in optical thickness at a sensor tip.)
Assay [4] has as its target recombinant mouse α-Klotho (mouse) (UniProt O35082). Briefly: BLI.
Target sequence in this assay (O35082 35-1014): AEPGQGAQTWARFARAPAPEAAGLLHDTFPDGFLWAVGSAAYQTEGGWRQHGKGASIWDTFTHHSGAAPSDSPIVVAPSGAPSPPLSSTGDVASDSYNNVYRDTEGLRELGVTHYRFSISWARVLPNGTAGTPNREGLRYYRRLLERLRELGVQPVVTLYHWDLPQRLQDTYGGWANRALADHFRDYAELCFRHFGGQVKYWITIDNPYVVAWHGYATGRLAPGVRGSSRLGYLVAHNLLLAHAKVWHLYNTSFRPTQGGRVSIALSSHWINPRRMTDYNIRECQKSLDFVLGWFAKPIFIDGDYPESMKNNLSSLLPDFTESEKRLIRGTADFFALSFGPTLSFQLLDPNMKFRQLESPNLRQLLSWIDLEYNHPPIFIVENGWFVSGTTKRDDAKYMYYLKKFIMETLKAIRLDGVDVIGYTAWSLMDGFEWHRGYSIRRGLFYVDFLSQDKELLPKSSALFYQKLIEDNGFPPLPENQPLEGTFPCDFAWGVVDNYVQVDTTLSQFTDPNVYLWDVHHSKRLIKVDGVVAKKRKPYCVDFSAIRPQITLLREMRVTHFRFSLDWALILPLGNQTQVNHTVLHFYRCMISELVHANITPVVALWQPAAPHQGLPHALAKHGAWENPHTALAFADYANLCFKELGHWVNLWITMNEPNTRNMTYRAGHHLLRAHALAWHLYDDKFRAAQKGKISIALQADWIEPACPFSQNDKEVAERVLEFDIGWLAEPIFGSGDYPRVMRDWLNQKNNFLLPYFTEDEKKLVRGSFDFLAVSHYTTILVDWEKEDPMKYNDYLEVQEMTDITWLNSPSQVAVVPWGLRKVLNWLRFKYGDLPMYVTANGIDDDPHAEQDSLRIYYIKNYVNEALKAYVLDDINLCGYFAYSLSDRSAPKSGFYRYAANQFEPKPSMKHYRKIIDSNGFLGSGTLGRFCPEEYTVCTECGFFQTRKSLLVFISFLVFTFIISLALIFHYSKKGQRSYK
Assay [5] has the same target. The assay can be described thus: affinity selection-mass spectrometry.

The source of these data is article PMC11040699 (JACS Au, 2024).

Broadly, the Kd is a measure of binding affinity in units of concentration.

Entries after “also recorded” stand apart in the source; their conditions may differ. Residues, ends and D or L forms follow the SMILES beside them. No end group written: not given here. *: point of attachment. Acetyl(9-fluorenyl) = O=C(CC1c2ccccc2-c2ccccc21)*

recombinant human α-Klotho (human), sequence (Q9UEF7 34-1012): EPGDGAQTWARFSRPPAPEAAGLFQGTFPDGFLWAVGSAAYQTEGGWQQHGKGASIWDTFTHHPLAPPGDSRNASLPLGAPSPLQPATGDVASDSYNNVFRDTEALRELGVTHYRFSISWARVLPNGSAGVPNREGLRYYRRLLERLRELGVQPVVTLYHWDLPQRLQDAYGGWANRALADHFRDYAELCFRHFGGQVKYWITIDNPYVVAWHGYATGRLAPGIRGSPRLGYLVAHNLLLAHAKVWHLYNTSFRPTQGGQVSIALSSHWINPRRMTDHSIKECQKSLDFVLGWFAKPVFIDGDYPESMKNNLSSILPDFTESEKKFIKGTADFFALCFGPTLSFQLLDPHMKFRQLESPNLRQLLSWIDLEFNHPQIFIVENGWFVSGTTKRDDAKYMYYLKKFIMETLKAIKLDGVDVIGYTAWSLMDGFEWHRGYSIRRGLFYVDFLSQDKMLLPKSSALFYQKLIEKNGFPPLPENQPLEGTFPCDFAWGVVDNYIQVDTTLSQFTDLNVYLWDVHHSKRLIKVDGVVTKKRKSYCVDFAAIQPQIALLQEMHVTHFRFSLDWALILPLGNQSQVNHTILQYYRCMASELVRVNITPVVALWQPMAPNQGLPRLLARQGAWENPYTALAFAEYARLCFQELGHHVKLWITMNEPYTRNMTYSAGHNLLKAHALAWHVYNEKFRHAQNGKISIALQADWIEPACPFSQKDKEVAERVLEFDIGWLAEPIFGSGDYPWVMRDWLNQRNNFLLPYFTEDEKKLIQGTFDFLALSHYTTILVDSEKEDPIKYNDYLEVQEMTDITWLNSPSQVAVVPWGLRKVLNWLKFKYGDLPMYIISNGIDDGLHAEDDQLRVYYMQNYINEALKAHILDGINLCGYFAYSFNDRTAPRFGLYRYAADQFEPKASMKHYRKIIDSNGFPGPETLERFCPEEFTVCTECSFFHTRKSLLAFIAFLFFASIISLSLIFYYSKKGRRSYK

With `CSCC[C@H](NC(=O)[C@H](CCCNC(=N)N)NC(=O)[C@H](C)NC(=O)[C@H](CCCNC(=N)N)NC(=O)[C@@H]1CCCN1C(=O)[C@H](CCCNC(=N)N)NC(=O)[C@@H](NC(=O)[C@@H](NC(=O)CNC(=O)[C@H](CC(C)C)NC(=O)[C@@H]1CCCN1C(=O)[C@H](CC(=O)O)NC(=O)[C@H](CO)NC(=O)[C@H](C)NC(=O)[C@H](CCSC)NC(=O)[C@@H]1CCCN1C(=O)CC1c2ccccc2-c2ccccc21)C(C)C)C(C)C)C(N)=O` [K1] ({Acetyl(9-fluorenyl)}-PMASDPLGVVRPRARM-NH2), in assay [1], the “fold change of competition KD relative to Pep-10” value was 89 fold.

Regarding “Biotin-PEG4-PMASDPLGVVRPRAM [Pep-10-Biotin]”, the “selectivity of pull-down by silver stain, HK-2 cell lysate” value is on record as “not enriched” in assay [2] (50 nM of biotinylated peptides) and “not able to enrich Klotho” in assay [2] (legend of Figure 4D, 200 nM printed, n = 2). In addition, the “Klotho enrichment in pulled-down fraction, HK-2 cell lysate” value in assay [2] (western blot, probe at 2 μM, n = 2) is “minor enrichment; also recorded: moderately enriched”.

B1: fibroblast growth factor 23 (ligand)
chain: YPNASPLLGSSWGGLIHLYTATARNSYHLQIHKNGHVDGAPHQTIYSALMIRSEDAGFVVITGVMSRRYLCMDFRGNIFGSHYFDPENCRFQHQTLENGYDVYHSPQYHFLVSLGRAKRAFLPGMNPPPYSQFLSRRNEIPLIHFNTPIPRRHTRSAEDDSERDPLNVLKPRARMTPAPASCSQELPSAEDNSPMASDPLGVVRGGRVNTHAGGTGPEGCRPFAKFI
Regarding B1, the Kd in assay [3] was found to be 151 nM.

B2: K17 (peptide)
peptide: fluorenyl-ASDPLGVVRGRAR
modifications: not fully specified (C-terminus)
As for B2, the Kd in assay [4] turned out to be 9 nM.

B3: K1 P12A (peptide)
peptide: fluorenyl-PMASDPLGVVRARARM
For the molecule B3, the equilibrium dissociation constant (Kd) in assay [4] came to 15 nM.

B4: K1 (peptide)
peptide: fluorenyl-PMASDPLGVVRPRARM
Turning to B4, the Kd in assay [4] stood at 66 nM.

B5: K12 (peptide)
peptide: fluorenyl-ASDPLGVVRGRA
For the molecule B5, the equilibrium dissociation constant (Kd) in assay [4] turned out to be 19 nM.

B6: K4 (peptide)
peptide: fluorenyl-ASDPLGVVRPRA
Regarding B6, the Kd in assay [4] was 139 nM. The recovery yield in assay [5] came to 0.5%.

B7: Pep-10 (peptide)
peptide: PMASDPLGVVRPRARM
Regarding B7, the Kd in assay [4] amounted to 5900 nM.
